Measured values taken from ChEMBL document CHEMBL4371043, “Dynamic Generation of G-Quadruplex DNA Ligands by Target-Guided Combinatorial Chemistry on a Magnetic Nanoplatform” (J Med Chem, 2019).
Active and inactive are the calls of the source. No cut-off for these calls is given here.

How the values were obtained:
dsDNA [1] = assay: Binding affinity to 6-FAM/TAMRA labeled double stranded DNA (unknown origin) in potassium cacodylate buffer assessed as change in melting temperature at 1 uM at pH 7.4 by FRET-Based DNA melting assay; type: nucleic-acid assay
Summary of the method: (§1)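 FRET melting: FAM/TAMRA dual-labelled oligos (G4: TG4AG3TG4AG3TG4A2G2; duplex: CA5T5GCA5T5G) annealed at 400 nM in 60 mM potassium cacodylate pH 7.4 (95 °C 5 min, cool 0.1 °C/min). Melting run on 200 nM oligo ± 1 μM ligand; excitation 480 nm, emission 530 nm, 37–95 °C, 30 reads per °C. ΔTm versus ligand-free DNA.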

Quadruplex DNA [2] = assay: Binding affinity to 6-FAM/TAMRA labeled cMYC G-quadruplex DNA (unknown origin) in potassium cacodylate buffer assessed as change in melting temperature at 1 uM at pH 7.4 by FRET-Based DNA melting assay; type: nucleic-acid assay; summary of the method: as §1
Quadruplex DNA [3] = assay: Binding affinity to wild type cMYC G-quadruplex DNA promoter sequence (unknown origin) transfected in human Hela cells assessed as reduction in c-MYC promoter-linked expression at 1 uM incubated for 36 hrs by dual-luciferase reporter gene assay relative to control; type: cell-based
Summary of the method: (§2)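 Dual luciferase in HeLa: 0.2 μg c-MYC Del4 firefly reporter (wild-type or G-to-A mutant G-rich region) co-transfected with 30 ng pRL-TK Renilla control, Lipofectamine 2000, serum-free DMEM; after 8 h switched to complete medium with ligand at 1 or 1.5 μM. Lysed at 36 h; firefly activity normalised to Renilla.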

Quadruplex DNA [4] = assay: Binding affinity to cMYC G-quadruplex DNA (unknown origin) assessed as induction of red shift at 0.25 uM in presence of increasing concentration of DNA by fluorimetric titration relative to control; type: nucleic-acid assay
Summary of the method: (§3)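 Fluorimetric titration: unlabelled pre-folded G4 (TG4AG3TG4AG3TG4A2G2) or duplex (CA5T5GCA5T5G) DNA added stepwise to 0.25 μM ligand in filtered, degassed 100 mM Tris·KCl pH 7.4; 25 °C, 1 cm quartz cuvette, excitation 300 nm. Apparent Kd from fitting emission intensity against [DNA] to a one-site Hill equation.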

Quadruplex DNA [5] = assay: Binding affinity to cMYC G-quadruplex DNA in human HeLa cells assessed as reduction in cMYC protein expression after 24 hrs by Western blot analysis; type: cell-based
Summary of the method: (§4)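 Western blot, HeLa: 24 h ligand exposure at 1.0, 1.5 or 2.0 μM; lysis in 20 mM Tris/100 mM NaCl/1 mM EDTA/0.5% Triton X-100, protein by Folin-Lowry; 70 μg on 12% SDS-PAGE, nitrocellulose, 4% BSA block; rabbit anti-c-MYC and mouse anti-GAPDH overnight at 4 °C, HRP secondaries 2 h; bands quantified densitometrically.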

Quadruplex DNA [6] = assay: Binding affinity to cMYC G-quadruplex DNA in human HeLa cells assessed as reduction in cMYC protein expression at 1.5 uM after 24 hrs by Western blot analysis relative to control; type: cell-based; summary of the method: as §4
HeLa [7] = assay: Effect on GAPDH protein expression in human HeLa cells at 1 to 2 uM after 24 hrs by Western blot analysis relative to control; type: ADME, cell-based; summary of the method: as §4
Quadruplex DNA [8] = assay: Effect on native parallel topology of cMYC G-quadruplex DNA (unknown origin) assessed as formation of positive band at 260 nm up to 10 equiv concentration by CD spectroscopy; type: nucleic-acid assay
Quadruplex DNA [9] = assay: Displacement thiazole orange from cMYC G-quadruplex DNA (unknown origin) in tris-KCL buffer after 30 mins by FID assay; type: nucleic-acid assay
Summary of the method: (§5)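 Thiazole orange displacement: pre-folded G4 or duplex DNA (0.25 μM) with TO (0.50 μM) in 100 mM Tris–KCl pH 7.4, 30 min rt; compound added stepwise, 3 min equilibration each, spectra excited at 501 nm. Percent TO displaced = 100 − (FA×100/FA0) from emission area; DC50 read from displacement-versus-concentration plot.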

Quadruplex DNA [10] = assay: Effect on native parallel topology of cMYC G-quadruplex DNA (unknown origin) assessed as formation of negative band at 240 nm up to 10 equiv concentration by CD spectroscopy; type: nucleic-acid assay
Quadruplex DNA [11] = assay: Binding affinity to cMYC G-quadruplex DNA in human HeLa cells assessed as induction of DNA damage by measuring increase in gammaH2AX foci at 1 to 2 uM measured after overnight incubation by alexafluor-647-based flow cytometry; type: cell-based
Summary of the method: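 γH2AX flow cytometry: HeLa treated overnight with 1 or 2 μM ligand, trypsinised, fixed in 1% paraformaldehyde 30 min rt, permeabilised with 0.03% saponin 20 min, then stained 3 h with Alexa Fluor 647 anti-γH2AX (1:100 in PBS + 0.1% FBS).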

A549 = assay: Cytotoxicity against human A549 cells assessed as reduction in cell viability after 24 hrs by XTT assay; type: functional, cell-based; settings: A549, 24 h
Summary of the method: (§6)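 XTT viability: HeLa (DMEM), A549 (Ham's F12K) or NKE (glutamine-supplemented RPMI 1640), all with 10% FBS, 37 °C, 5% CO2; 10^4–10^5 cells/well exposed to 0–50 μM compound for 24 h, in triplicate. XTT/PMS added 2 h at 37 °C; absorbance 450 nm; viability as percent of untreated control.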

Quadruplex DNA [12] = assay: Binding affinity to wild type cMYC G-quadruplex DNA promoter sequence (unknown origin) transfected in human Hela cells assessed as reduction in c-MYC promoter-linked expression at 1.5 uM incubated for 36 hrs by dual-luciferase reporter gene assay relative to control; type: cell-based; summary of the method: as §2
Quadruplex DNA [13] = assay: Binding affinity to cMYC G-quadruplex DNA (unknown origin) assessed as increase in emission intensity at 0.25 uM in presence of increasing concentration of DNA by fluorimetric titration relative to control; type: nucleic-acid assay; summary of the method: as §3
dsDNA [14] = assay: Binding affinity to double stranded DNA (unknown origin) assessed as increase in emission intensity at 0.25 uM by fluorimetric titration relative to control; type: nucleic-acid assay; summary of the method: as §3
dsDNA [15] = assay: Displacement thiazole orange from double stranded DNA (unknown origin) in tris-KCL buffer after 30 mins by FID assay; type: nucleic-acid assay; summary of the method: as §5
Quadruplex DNA [16] = assay: Binding affinity to cMYC G-quadruplex DNA in human HeLa cells assessed as reduction in cMYC protein expression at 1 uM after 24 hrs by Western blot analysis relative to control; type: cell-based; summary of the method: as §4
Quadruplex DNA [17] = assay: Binding affinity to cMYC G-quadruplex DNA G to A mutant promoter sequence (unknown origin) transfected in human Hela cells assessed as reduction in c-MYC promoter-linked expression at 1 to 1.5 uM incubated for 36 hrs by dual-luciferase reporter gene assay relative to control; type: cell-based; summary of the method: as §2
Quadruplex DNA [18] = assay: Binding affinity to 6-FAM/TAMRA labeled cMYC G-quadruplex DNA (unknown origin) in potassium cacodylate buffer assessed as change in melting temperature at 1 uM at pH 7.4 in presence of 1 to 200 equiv calf thymus DNA by FRET-Based DNA melting assay; type: nucleic-acid assay
Summary of the method: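 Competition FRET melting: 0.2 μM FAM/TAMRA-labelled c-MYC G4 oligo with 1 μM ligand plus unlabelled calf-thymus duplex DNA at 1–200 equivalents of G4; ΔTm followed (excitation 480 nm, emission 530 nm, 37–95 °C ramp).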

Quadruplex DNA [19] = assay: Binding affinity to cMYC G-quadruplex DNA in human HeLa cells assessed as reduction in cMYC protein expression at 2 uM after 24 hrs by Western blot analysis relative to control; type: cell-based; summary of the method: as §4
[20] = Drug level in human HeLa cell nucleus at 0.5 uM measured after overnight incubation by NucRed647-staining based confocal microscopy; type: ADME, subcellular
Summary of the method: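 Confocal: HeLa on coverslips treated overnight with 0.5 μM ligand, fixed 12 min in 1:1 acetone/methanol at −20 °C, nuclei stained with NucRed 647 Live 10 min in the dark; ligand localisation imaged by confocal laser scanning.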

[21] = Cytotoxicity against human NKE cells assessed as reduction in cell viability after 24 hrs by XTT assay; type: cell-based; summary of the method: as §6
Quadruplex DNA [22] = assay: Binding affinity to cMYC G-quadruplex DNA (unknown origin) in tris-KCL buffer by fluorimetric titration assay; type: nucleic-acid assay; summary of the method: as §3
HeLa [23] = assay: Cytotoxicity against human HeLa cells assessed as reduction in cell viability after 24 hrs by XTT assay; type: functional, cell-based; summary of the method: as §6
dsDNA [24] = assay: Binding affinity to double stranded DNA (unknown origin) in tris-KCL buffer by fluorimetric titration assay; type: nucleic-acid assay; summary of the method: as §3
Quadruplex DNA [25] = assay: Binding affinity to cMYC G-quadruplex DNA (unknown origin) assessed as reduction in fluorescence intensity at 0.25 uM by fluorimetric titration relative to control; type: nucleic-acid assay; summary of the method: as §3
dsDNA [26] = assay: Binding affinity to double stranded DNA (unknown origin) assessed as reduction in fluorescence intensity at 0.25 uM by fluorimetric titration relative to control; type: nucleic-acid assay; summary of the method: as §3
Quadruplex DNA [27] = assay: Binding affinity to cMYC G-quadruplex DNA G to A mutant promoter sequence (unknown origin) transfected in human Hela cells assessed as reduction in c-MYC promoter-linked expression at 1.5 uM incubated for 36 hrs by dual-luciferase reporter gene assay relative to control; type: cell-based; settings: in the assay text read “wild-type promoter sequence” for “G to A mutant promoter sequence”; summary of the method: as §2

Structure (SMILES)	ΔTm (dsDNA [1]) [°C]	ΔTm (Quadruplex DNA [2]) [°C]	DC50 (Quadruplex DNA [9]) [µM]	IC50 (A549) [µM]	DC50 (dsDNA [15]) [µM]	IC50 [21] [µM]	Kd (Quadruplex DNA [22]) [µM]	IC50 (HeLa [23]) [µM]	also measured
COc1ccc(-c2ccc3c(c2)c2cc(CNc4ccc(C#CCN(C)C)cc4)ccc2n3CCCN(C)C)cc1	3.79	5	–	–	–	–	–	–	–
COc1ccc(-c2ccc3c(c2)c2cc(CNC4CC4)ccc2n3CCCN(C)C)cc1	1.1	3.5	–	–	–	–	–	–	–
COc1ccc(-c2ccc3c(c2)c2cc(CNc4ccc(OCCCN(C)C)cc4)ccc2n3CCCN(C)C)cc1	0.58	23.4	2.25	6.4	> 30	> 50	1.08	2.5	inhibition (Quadruplex DNA [3]): 31%; Activity (Quadruplex DNA [4]): Active; inhibition (Quadruplex DNA [5]): Dose-dependent effect; inhibition (Quadruplex DNA [6]): 57%; Activity (HeLa [7]): Non-Toxic; Activity (Quadruplex DNA [8]): inactive; Activity (Quadruplex DNA [10]): inactive; Activity (Quadruplex DNA [11]): Active; inhibition (Quadruplex DNA [12]): 45%; fold change (FC) (Quadruplex DNA [13]): 4.4; Activity (dsDNA [14]): inactive; inhibition (Quadruplex DNA [16]): 27%; Activity (Quadruplex DNA [17]): inactive; Activity (Quadruplex DNA [18]): Active; inhibition (Quadruplex DNA [19]): 65%; Drug uptake [20]: Active
COc1ccc(-c2ccc3c(c2)c2cc(CNCCCN(C)C)ccc2n3CCCN(C)C)cc1	7.2	5.3	–	–	–	–	–	–	–
C#CCNCc1ccc2c(c1)c1cc(-c3ccc(OC)cc3)ccc1n2CCCN(C)C	8.5	11.8	> 25	> 25	> 30	> 50	7.17	11.5	Kd (dsDNA [24]): 7.03 µM; fold change (FC) (Quadruplex DNA [25]): 1.5; fold change (FC) (dsDNA [26]): 1.5; Activity (Quadruplex DNA [17]): inactive
COc1ccc(-c2ccc3c(c2)c2cc(CNc4nccs4)ccc2n3CCCN(C)C)cc1	1.15	3.2	–	–	–	–	–	–	–
COc1ccc(-c2ccc3c(c2)c2cc(CNc4ccc(Br)cc4C)ccc2n3CCCN(C)C)cc1	0.44	3.3	–	–	–	–	–	–	–
COc1ccc(-c2ccc3c(c2)c2cc(CNc4ccc([N+](=O)[O-])cc4)ccc2n3CCCN(C)C)cc1	2.4	3.4	–	–	–	–	–	–	–
COc1ccc(-c2ccc3c(c2)c2cc(CNc4ccc(O)cc4)ccc2n3CCCN(C)C)cc1	1.9	0.7	–	–	–	–	–	–	–
CCCCNCc1ccc2c(c1)c1cc(-c3ccc(OC)cc3)ccc1n2CCCN(C)C	9.5	13.6	8.01	4.3	> 30	> 50	5.72	2	Kd (dsDNA [24]): 6.63 µM; inhibition (Quadruplex DNA [27]): 14%
